Results published in ChEMBL document CHEMBL1833940, “Discovery of 3-(2,6-dichloro-3,5-dimethoxy-phenyl)-1-{6-[4-(4-ethyl-piperazin-1-yl)-phenylamino]-pyrimidin-4-yl}-1-methyl-urea (NVP-BGJ398), a potent and selective inhibitor of the fibroblast growth factor receptor family of receptor tyrosine kinase” (J Med Chem, 2011).
Activity calls are given as the source filed them. The rule behind the calls is not given here.

Experiments:
[1] = Cmax in Wistar rat at 10 mg/kg, po by LC-MS/MS analysis; assay type: ADME, organism-based; design: dose 10 mg/kg, route oral; details: in vivo
Procedure, shortened: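 Female Wistar rats received either an iv femoral-vein dose of 5 mg/kg in NMP/PEG200 (1:9) or an oral dose of monophosphate salt at 10 mg/kg (free base) in acetate buffer pH 4.6/PEG300. Plasma was sampled by sublingual bleeding at 0.083–24 h (n = 4 staggered, or n = 3–4 serial). Plasma levels were measured by LC-MS/MS (LOQ 10 ng/mL).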

[2] = molecular target: MAP kinase-activated protein kinase 5 (Homo sapiens, UniProt Q8IW41); assay: Inhibition of recombinant MK5
Procedure, shortened: (§1)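 Purified recombinant kinases under optimized conditions with peptide substrates. ATP was set at each kinase's Km. Phosphorylation was read by microfluidic mobility-shift separation of substrate and product; IC50 determined.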

[3] = molecular target: Phosphatidylinositol 4,5-bisphosphate 3-kinase catalytic subunit alpha isoform (Homo sapiens, UniProt P42336); assay: Inhibition of recombinant PI3Kalpha
[4] = molecular target: Protein kinase C theta type (Homo sapiens, UniProt Q04759); assay: Inhibition of recombinant PKCtheta; procedure, shortened: as §1
Rattus norvegicus [5] = assay: Inhibition of FGFR autophosphorylation in RT112 tumor bearing nude rowett rat assessed as decrease in pMAPK concentration at 4.25 to 8.51 mg/kg, po administered as a single dose after 24 hrs by Western blot analysis; assay type: functional, organism-based
Procedure, shortened: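 RT112 subcutaneous xenografts in female nude Rowett rats (n = 4). Single oral gavage of the monophosphate salt at 4.25 or 8.51 mg/kg (free base equivalents) in acetic acid–acetate buffer pH 4.6/PEG300 (1:1). Tumors were collected at time points up to 24 h, frozen, homogenized and lysed. Western blots probed pFRS2(Tyr196) and pMAPK, with total FRS2, total MAPK or β-tubulin as loading controls.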

Mus musculus = assay: Toxicity in athymic nude mouse xenografted with human RT112 cells/luc1 assessed as increase in body weight at 30 mg/kg, po administered for 12 days; details: in vivo, 288 h
[6] = molecular target: Tyrosine-protein kinase ZAP-70 (Homo sapiens, UniProt P43403); assay: Inhibition of recombinant ZAP70
Procedure, shortened: (§2)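 Purified recombinant kinases were tested under optimized conditions with peptide substrates. ATP was set at each kinase's Km. Phosphorylation was read out by microfluidic mobility shift, and IC50 values were determined.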

[7] = Inhibition of LCK-B-mediated proliferation of mouse BAF3 cells transformed with Tel-kinase construct; assay type: cell-based
Procedure, shortened: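 Murine BaF3 cells made IL-3-independent by a Tel-kinase fusion were grown in RPMI-1640 with 10% FBS. Cells were seeded at 4250 per well with DMSO-diluted compound and incubated 48 h at 37 °C. Viability was read by Bright-Glo luminescence.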

[8] = Tmax in tumor of RT112/luc1 cells implanted athymic nude mouse at 20 mg/kg, po by LC/MS/MS analysis; assay type: ADME, organism-based, Neoplasm; design: dose 20 mg/kg, route oral
Procedure, shortened: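 Female athymic nude mice carrying subcutaneous RT112/luc1 tumors (ca. 300–400 mm3). Dosing was 5 mg/kg iv by tail vein in NMP/PEG200 (1:9) or 20 mg/kg by oral gavage as a suspension in PEG300/D5W (2:1). Groups (n = 4) were sacrificed from 0.083 to 24 h. Plasma and tumor were measured by LC-MS/MS (LOQ 5 ng/mL, 10 ng/g). Noncompartmental analysis used the linear trapezoidal AUC; F was calculated from dose-normalized AUC.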

Tumour = assay: Drug uptake in tumour of nude Rowett rat bearing human RT112 cells at 8.51 mg/kg, po administered as a single dose after 16 hrs by LC-MS/MS analysis; assay type: ADME, organism-based, Neoplasm, RT-112; design: dose 8.51 mg/kg, route oral; details: in vivo
Procedure, shortened: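 Nude Rowett rats bearing subcutaneous RT112 tumors (n = 4) received a single gavage of monophosphate salt at 4.25 or 8.51 mg/kg free base in acetate buffer pH 4.6/PEG300. Tumors were collected at intervals after dosing, frozen and homogenized in an equal volume of ice-cold PBS. Compound levels were measured by LC-MS/MS (LOQ 3 ng/mL).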

Cytochrome P450 1A2 = molecular target: T1, Cytochrome P450 1A2 (Homo sapiens, UniProt P05177); assay: Inhibition of CYP1A2 using CEC as substrate; assay type: ADME
T1 sequence (P05177 whole entry): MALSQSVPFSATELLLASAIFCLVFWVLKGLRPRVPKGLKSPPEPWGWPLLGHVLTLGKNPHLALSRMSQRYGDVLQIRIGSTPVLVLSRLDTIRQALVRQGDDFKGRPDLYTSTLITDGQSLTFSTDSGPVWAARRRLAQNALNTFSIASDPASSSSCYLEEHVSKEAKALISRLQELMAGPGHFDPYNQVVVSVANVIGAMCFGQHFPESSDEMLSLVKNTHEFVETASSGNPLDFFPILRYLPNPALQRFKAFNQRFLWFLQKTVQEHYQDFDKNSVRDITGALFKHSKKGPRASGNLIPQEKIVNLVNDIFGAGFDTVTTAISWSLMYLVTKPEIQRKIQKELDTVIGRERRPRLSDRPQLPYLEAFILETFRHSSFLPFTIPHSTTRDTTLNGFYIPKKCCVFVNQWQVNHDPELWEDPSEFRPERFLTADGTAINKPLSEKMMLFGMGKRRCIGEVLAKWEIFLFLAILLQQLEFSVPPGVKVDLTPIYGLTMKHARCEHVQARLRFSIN
Procedure, shortened: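 Human CYP450 inhibition was measured with isoform-specific fluorogenic probe substrates: CEC for 1A2 and 2C19, MFC for 2C9, AMMC for 2D6. Incubation was at 37 °C with an NADPH-regenerating system in 384-well format. Metabolite was quantified by fluorescence, and IC50 was obtained by curve fitting.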

[9] = molecular target: Mitogen-activated protein kinase 12 (Homo sapiens, UniProt P53778); assay: Inhibition of recombinant p38-gamma; procedure, shortened: as §1
[10] = molecular target: Tyrosine-protein kinase Yes (Homo sapiens, UniProt P07947); assay: Inhibition of recombinant YES kinase; procedure, shortened: as §1
[11] = Oral bioavailability in Wistar rat at 10 mg/kg; assay type: ADME, organism-based; details: in vivo
Procedure, shortened: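 Female Wistar rats received 5 mg/kg iv into the femoral vein in NMP/PEG200 (1:9), or the monophosphate salt orally at 10 mg/kg (free base) in acetate buffer pH 4.6/PEG300. Serial sublingual plasma samples were taken from 0.083 to 24 h.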

[12] = molecular target: Receptor tyrosine-protein kinase erbB-4 (Homo sapiens, UniProt Q15303); assay: Inhibition of recombinant ERBB4; procedure, shortened: as §1
[13] = molecular target: Hepatocyte growth factor receptor (Homo sapiens, UniProt P08581); assay: Inhibition of recombinant MET; procedure, shortened: as §2
Rattus norvegicus [14] = assay: Inhibition of FGFR autophosphorylation in RT112 tumor bearing nude rowett rat assessed as decrease in pFRS2 concentration at 4.25 to 8.51 mg/kg, po administered as a single dose after 24 hrs by Western blot analysis; assay type: functional, organism-based
Procedure, shortened: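 RT112 tumor-bearing nude Rowett rats (n = 4) received a single oral dose of monophosphate salt at 4.25 or 8.51 mg/kg free base. Tumors were collected at time points up to 24 h and lysed in Tris/Triton buffer with vanadate and protease inhibitors. Western blots were run for pFRS2(Tyr196) and pMAPK, with total FRS2, total MAPK or β-tubulin as loading controls.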

Focal adhesion kinase 1 = Focal adhesion kinase 1 (Homo sapiens, UniProt Q05397); assay: Inhibition of recombinant FAK; procedure, shortened: as §1
Chain of Focal adhesion kinase 1 (Q05397 whole entry): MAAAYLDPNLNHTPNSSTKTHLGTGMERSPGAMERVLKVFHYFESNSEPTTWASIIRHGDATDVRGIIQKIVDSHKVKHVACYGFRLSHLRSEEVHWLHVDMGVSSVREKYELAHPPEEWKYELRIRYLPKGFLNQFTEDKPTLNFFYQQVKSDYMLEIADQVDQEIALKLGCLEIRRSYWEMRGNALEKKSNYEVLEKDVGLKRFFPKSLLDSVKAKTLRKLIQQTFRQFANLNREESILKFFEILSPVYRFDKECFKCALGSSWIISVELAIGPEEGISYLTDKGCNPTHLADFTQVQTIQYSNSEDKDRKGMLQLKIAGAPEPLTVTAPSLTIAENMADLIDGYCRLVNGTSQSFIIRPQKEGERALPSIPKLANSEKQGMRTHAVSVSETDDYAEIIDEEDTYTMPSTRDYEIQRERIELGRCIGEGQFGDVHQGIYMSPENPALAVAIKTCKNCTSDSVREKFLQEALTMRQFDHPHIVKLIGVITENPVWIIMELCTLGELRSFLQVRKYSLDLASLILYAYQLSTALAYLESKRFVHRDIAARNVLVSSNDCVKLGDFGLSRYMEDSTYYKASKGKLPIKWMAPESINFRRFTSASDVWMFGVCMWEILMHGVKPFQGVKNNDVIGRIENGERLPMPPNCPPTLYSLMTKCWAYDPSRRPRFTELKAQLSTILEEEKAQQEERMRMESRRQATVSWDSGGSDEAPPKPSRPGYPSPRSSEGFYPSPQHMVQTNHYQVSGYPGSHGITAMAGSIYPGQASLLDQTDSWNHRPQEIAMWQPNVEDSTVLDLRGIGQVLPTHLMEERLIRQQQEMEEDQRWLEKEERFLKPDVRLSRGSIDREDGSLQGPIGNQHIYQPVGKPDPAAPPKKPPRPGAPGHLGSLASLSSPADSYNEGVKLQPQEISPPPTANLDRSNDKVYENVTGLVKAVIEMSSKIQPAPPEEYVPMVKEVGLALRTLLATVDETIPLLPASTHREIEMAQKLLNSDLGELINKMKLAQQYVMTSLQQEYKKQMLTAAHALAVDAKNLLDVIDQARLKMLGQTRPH

Chain of Hepatocyte growth factor receptor (P08581 whole entry): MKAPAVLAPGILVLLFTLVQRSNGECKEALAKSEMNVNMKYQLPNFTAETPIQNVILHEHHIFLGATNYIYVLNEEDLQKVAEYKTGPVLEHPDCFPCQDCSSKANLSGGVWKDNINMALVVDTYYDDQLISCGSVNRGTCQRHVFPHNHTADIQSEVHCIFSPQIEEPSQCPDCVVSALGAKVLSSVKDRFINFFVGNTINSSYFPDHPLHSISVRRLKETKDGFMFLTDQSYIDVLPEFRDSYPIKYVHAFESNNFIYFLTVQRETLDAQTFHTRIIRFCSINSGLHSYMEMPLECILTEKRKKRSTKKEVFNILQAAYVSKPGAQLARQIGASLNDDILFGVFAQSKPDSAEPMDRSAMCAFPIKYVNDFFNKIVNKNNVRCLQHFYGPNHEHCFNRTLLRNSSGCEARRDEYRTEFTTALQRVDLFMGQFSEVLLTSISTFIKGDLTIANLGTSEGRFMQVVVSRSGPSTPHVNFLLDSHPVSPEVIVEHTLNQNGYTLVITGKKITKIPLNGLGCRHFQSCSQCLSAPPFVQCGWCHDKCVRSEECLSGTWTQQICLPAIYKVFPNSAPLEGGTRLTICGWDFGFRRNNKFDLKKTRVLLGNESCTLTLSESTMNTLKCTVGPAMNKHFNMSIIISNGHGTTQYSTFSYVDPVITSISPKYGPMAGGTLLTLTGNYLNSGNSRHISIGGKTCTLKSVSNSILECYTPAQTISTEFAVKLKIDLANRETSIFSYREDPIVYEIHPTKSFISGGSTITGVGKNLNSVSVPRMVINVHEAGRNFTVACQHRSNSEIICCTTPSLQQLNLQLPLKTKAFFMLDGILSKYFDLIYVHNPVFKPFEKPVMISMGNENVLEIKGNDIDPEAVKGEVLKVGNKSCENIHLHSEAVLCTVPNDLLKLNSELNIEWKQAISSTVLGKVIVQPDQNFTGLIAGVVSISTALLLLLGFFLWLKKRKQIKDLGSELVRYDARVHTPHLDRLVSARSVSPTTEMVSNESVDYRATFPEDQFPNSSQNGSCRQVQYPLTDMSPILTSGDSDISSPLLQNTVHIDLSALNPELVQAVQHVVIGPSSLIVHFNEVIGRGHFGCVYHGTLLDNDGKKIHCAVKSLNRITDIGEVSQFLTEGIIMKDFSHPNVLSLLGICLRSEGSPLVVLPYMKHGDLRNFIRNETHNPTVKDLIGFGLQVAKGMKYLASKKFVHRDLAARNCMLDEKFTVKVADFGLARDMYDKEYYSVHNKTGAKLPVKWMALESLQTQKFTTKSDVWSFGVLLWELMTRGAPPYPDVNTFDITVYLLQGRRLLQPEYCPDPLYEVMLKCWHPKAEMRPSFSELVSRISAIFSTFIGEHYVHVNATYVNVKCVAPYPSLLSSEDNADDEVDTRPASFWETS
Chain of Mitogen-activated protein kinase 12 (P53778 whole entry): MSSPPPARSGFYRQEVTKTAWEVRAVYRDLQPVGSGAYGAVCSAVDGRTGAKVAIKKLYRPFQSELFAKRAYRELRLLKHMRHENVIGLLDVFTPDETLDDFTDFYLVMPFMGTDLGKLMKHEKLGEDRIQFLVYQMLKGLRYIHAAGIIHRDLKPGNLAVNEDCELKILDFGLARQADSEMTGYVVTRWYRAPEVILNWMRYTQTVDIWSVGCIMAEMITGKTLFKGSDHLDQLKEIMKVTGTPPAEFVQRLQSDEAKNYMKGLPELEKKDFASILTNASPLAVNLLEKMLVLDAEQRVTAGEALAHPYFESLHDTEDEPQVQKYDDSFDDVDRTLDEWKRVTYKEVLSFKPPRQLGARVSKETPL
Chain of Protein kinase C theta type (Q04759 whole entry): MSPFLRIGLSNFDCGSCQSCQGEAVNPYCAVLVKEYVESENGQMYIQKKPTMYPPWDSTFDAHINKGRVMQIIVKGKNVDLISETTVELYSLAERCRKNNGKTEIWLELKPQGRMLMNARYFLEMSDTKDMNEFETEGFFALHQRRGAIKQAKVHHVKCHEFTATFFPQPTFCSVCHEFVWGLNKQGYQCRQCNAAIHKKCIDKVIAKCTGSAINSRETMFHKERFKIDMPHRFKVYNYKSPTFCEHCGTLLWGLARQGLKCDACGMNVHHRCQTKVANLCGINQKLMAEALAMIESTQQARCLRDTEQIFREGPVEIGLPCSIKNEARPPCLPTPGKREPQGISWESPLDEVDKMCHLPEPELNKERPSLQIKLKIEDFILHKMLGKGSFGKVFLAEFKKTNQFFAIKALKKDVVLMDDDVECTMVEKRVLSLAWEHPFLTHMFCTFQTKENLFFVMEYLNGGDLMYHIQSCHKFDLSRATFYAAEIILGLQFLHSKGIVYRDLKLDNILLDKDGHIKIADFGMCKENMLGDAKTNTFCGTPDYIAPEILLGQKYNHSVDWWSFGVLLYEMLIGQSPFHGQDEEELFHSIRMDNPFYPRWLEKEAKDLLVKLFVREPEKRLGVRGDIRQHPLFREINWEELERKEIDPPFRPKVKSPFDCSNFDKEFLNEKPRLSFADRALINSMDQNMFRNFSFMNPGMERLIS
Chain of Receptor tyrosine-protein kinase erbB-4 (Q15303 whole entry): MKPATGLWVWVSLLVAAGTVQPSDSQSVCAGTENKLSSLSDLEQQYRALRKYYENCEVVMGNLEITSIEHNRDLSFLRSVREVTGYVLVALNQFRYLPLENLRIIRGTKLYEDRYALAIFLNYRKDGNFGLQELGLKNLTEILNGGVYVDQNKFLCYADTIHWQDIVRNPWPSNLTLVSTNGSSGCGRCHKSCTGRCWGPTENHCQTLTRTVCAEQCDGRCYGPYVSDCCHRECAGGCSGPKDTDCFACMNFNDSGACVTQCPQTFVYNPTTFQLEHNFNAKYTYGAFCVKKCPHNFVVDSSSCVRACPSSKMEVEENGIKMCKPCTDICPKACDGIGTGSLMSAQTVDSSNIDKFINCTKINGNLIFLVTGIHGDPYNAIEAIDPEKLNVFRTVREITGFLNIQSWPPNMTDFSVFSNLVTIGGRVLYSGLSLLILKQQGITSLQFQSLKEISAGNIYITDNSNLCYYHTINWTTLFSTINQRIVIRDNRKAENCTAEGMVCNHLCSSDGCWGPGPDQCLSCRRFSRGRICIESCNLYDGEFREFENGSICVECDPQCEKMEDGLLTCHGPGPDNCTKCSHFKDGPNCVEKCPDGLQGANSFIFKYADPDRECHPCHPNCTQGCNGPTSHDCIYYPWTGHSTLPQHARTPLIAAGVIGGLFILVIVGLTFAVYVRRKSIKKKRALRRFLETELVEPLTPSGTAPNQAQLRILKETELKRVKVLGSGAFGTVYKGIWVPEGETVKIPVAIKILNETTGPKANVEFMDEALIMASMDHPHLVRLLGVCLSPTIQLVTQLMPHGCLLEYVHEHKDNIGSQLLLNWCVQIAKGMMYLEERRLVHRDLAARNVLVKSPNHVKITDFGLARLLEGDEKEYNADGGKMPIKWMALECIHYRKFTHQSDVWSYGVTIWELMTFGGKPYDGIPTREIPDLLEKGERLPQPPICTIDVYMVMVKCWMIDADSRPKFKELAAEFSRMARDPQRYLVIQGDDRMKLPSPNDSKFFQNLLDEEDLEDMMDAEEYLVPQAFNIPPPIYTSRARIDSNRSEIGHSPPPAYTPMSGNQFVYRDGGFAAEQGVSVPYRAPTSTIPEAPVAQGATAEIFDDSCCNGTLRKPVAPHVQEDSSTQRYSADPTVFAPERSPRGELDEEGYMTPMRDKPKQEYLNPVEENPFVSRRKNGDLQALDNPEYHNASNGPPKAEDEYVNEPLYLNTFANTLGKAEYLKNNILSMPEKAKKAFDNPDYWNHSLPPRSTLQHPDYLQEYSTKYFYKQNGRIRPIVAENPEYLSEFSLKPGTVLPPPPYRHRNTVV

- Cmax [1]: 260 nM
- IC50 [2]: > 10 µM
- IC50 [3]: > 9 µM
- IC50 [4]: > 10 µM
- IC50 [6]: > 10 µM
- Tmax [8]: 8 h
- Drug uptake (Tumour): 0.62 nmol/g
- IC50 (Cytochrome P450 1A2): > 10 µM
- IC50 [9]: > 10 µM
- IC50 [10]: 1.1 µM
- bioavailability [11]: 51%
- IC50 [12]: > 10 µM
- IC50 [13]: > 10 µM
- IC50 (Focal adhesion kinase 1): > 10 µM
SMILES: CCN1CCN(c2ccc(Nc3cc(N(C)C(=O)Nc4c(Cl)c(OC)cc(OC)c4Cl)ncn3)cc2)CC1.O=P(O)(O)O [INFIGRATINIB PHOSPHATE]
- inhibition (Rattus norvegicus [5]): inactive
- Activity (Mus musculus): 10%
- IC50 [7]: 2.48 µM
- inhibition (Rattus norvegicus [14]): inactive
